# SENP8 block-1 – SENP8 protease inhibitors, primary screen, biochemical, luminescence; Sentrin-specific protease 8 (Homo sapiens), Q96LD8; purified SENP8, Z-RLRGG-aminoluciferin cleavage; inhibition, % at 10 µM; actives 1.2% (n = 330,000); AID 2540, 2010; in the data active = inhibition above about 50%
# Target sequence (Q96LD8 whole entry, looked up): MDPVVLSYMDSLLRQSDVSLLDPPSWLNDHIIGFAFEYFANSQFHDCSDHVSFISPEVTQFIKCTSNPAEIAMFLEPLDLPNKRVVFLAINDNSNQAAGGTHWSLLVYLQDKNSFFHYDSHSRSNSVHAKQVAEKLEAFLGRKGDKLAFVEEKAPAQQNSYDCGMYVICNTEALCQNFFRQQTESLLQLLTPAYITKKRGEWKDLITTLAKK
# SENP1 inh – human SENP1 catalytic domain inhibitors, primary screen, biochemical, FRET, uHTS; Sentrin-specific protease 1 (Homo sapiens), Q9P0U3; recombinant SENP1 catalytic domain, CyPet-SUMO1-YPet FRET cleavage; inhibition, % at 10 µM; actives 0.21% (n = 360,000);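 active = inhibition at least 30% at 10 µM, raw YFP signal under a set limit, fluorescence ratio 0.5 to 1.5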;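 also: 0% = enzyme with DMSO and 100% = no enzyme wells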
#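 Test system: human SENP1 catalytic domain; medium: Tris pH 8 buffer plus EDTA, NaCl, BME, BSA, NP40, catalase; incubation: 50 min reaction at room temperature; technique: FRET, CFP and YFP emission; controls: no-enzyme low control and enzyme-plus-DMSO high control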
# SENP7 block – SENP7 protease inhibitors, primary screen, biochemical, luminescence, uHTS | Sentrin-specific protease 7 (Homo sapiens), Q9BQF6 | recombinant SENP7, Z-RLRGG-aminoluciferin luminescence, 40 min | inhibition, % at 5 µM | actives 1.5% (n = 330,000) | AID 434973, 2010;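 active = inhibition above about 50% at the single test dose, limit read from the data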;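 also: plate controls were DMSO with enzyme for no effect and no enzyme buffer wells for full effect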
# Target sequence (Q9BQF6 706-1050 limits assumed): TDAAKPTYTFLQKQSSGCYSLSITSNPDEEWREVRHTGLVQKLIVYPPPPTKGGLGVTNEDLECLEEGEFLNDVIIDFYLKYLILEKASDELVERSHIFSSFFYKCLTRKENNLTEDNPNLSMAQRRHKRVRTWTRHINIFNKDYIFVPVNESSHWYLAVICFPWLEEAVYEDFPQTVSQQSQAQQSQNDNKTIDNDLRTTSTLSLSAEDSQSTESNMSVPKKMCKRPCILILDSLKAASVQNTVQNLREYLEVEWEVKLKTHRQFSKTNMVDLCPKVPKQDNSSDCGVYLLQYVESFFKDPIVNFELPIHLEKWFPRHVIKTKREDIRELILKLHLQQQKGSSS
# SENP8 block-2 – human SENP8 protease inhibitors, primary screen, biochemical, fluorescence, Nedd8 protein substrate, uHTS; AID 602440, 2012; recombinant SENP8; actives 0.64% (n = 360,000); inhibition, % at 20 µM; in the data active = inhibition mostly above about 40%, no sharp cut-off; inactive = mostly below about 27%
# SENP6 block – SENP6 protease inhibitors, primary screen, biochemical, luminescence, uHTS; inhibition, % at 10 µM; Recombinant SENP6 catalytic domain, aminoluciferin luminescence; actives 1.8% (n = 330,000);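 active = inhibition above about 50% at the single tested dose, limit read from the data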;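 also: plate controls were DMSO wells with enzyme for no effect and DMSO wells lacking enzyme for full effect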
# SENP8 conf – SENP8 protease inhibitors, retest, confirmation, biochemical, luminescence, single concentration; shares compounds with SENP7 block; Recombinant SENP8, Z-RLRGG-aminoluciferin luminescence, 60 min; inhibition, % at 12.5 µM; actives 40% (n = 6,200); AID 488912, 2010;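 active = mean inhibition across replicates above about 50%, limit read from the data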
# SENP6 confirm – SENP6 protease inhibitors, confirmation, biochemical, luminescence, single concentration. actives 58% (n = 6,200). recombinant SENP6, Z-RLRGG-aminoluciferin luminescence. inhibition, % at 12.5 µM. shares compounds with SENP7 block
# SENP7 confirm – SENP7 protease inhibitors, retest, confirmation, biochemical, luminescence, single concentration | shares compounds with SENP7 block | recombinant SENP7, Z-RLRGG-aminoluciferin luminescence, 40 min | inhibition, % at 12.5 µM | actives 69% (n = 6,200) | AID 488917, 2010
# Casp3 SENP sel – caspase-3 protease inhibitors, confirmation, selectivity assay for SENP inhibitor project, biochemical, single concentration. shares compounds with SENP7 block. purified caspase-3, Z-DEVD-aminoluciferin luminescence, 60 min. inhibition, % at 12.5 µM. actives 60% (n = 6,200). AID 488918, 2010;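 active = mean inhibition above about 50%, limit read from the data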;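 also: plate controls were enzyme with DMSO for no effect and wells without caspase-3 for full effect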
# Luc interf – luminescence interference (SENP counter-screen); shares compounds with SENP7 block; Pre-incubated SENP8/Z-RLRGG-aminoluciferin, luciferase luminescence interference; inhibition, % at 12.5 µM; actives 39% (n = 6,200); AID 488919;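 active = mean inhibition above about 50% when retested at one dose, limit read from the data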;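 also: plate controls were DMSO wells with completed reaction for no effect and substrate without enzyme for full effect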
# * hit, by the source's call; i = inactive; . = no result given. Sampled rows, rich in hits. Any-hit rate of the full collection: about 2.5%.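 The calls were made as follows, unless noted: active = mean inhibition above about 50% in the one-dose retest (limit read from the data); inactive = the rest.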
SMILES,SENP8 block-1,SENP1 inh,SENP7 block,SENP8 block-2,SENP6 block,SENP8 conf,SENP6 confirm,SENP7 confirm,Casp3 SENP sel,Luc interf
CC(/C=C1\SC(=S)N(NS(=O)(=O)c2ccc(C)cc2)C1=O)=C\c1ccccc1,84*,7,13,38,-13,-9,84*,11,23,7
Cc1ccc(C(=O)NNC(=S)Nc2cccc3ccccc23)s1,28,2,44,-328,55*,-11,-13,-1,-2,16
COc1ccc(NC(=O)Cn2nnc(-c3ccccc3)c2COc2ccc(C(C)=O)cc2)cn1,.,1,.,4,.,.,.,.,.,.
CCOc1cc(C(=O)Nc2ccc(S(=O)(=O)NC3=NCCCCC3)cc2)cc(Br)c1OC,6,0,0,-8,-6,.,.,.,.,.
O=C(CSCc1cccc(Cl)c1)OCc1nc2ccsc2c(=O)[nH]1,-9,1,-9,4,-1,.,.,.,.,.
CCCc1nc2ccccc2n1C(C(=O)NC(C)(C)C)C1CC1 (centres undefined),.,5,.,16,.,.,.,.,.,.
O=C(CCCN1C(=O)/C(=C\c2ccccc2)SC1=S)Nc1cccc(C(=O)O)c1,38,2,0,24,63*,43,48,37,24,6
COc1ccc2cc3cc(C(=O)NC4CC4)sc3nc2c1,71*,0,85*,-401,90*,6,81*,99*,93*,13
Oc1ccccc1-c1cc(-c2ccccc2)n[nH]1,93*,4,94*,18,95*,95*,96*,101*,74*,89*
O=c1cc(-c2cccs2)oc2ccc(Cl)cc12,34,-2,50*,-93,55*,25,27,51*,46,18
CCNC(=O)N1CCC(n2nccc2NC(=O)CCCc2ccccc2)CC1,-5,2,1,3,-11,.,.,.,.,.
COC(=O)c1sc(-c2ccc(Cl)cc2)cc1N,63*,-6,68*,-305,81*,54*,69*,91*,44,15
COc1cccc(C(=O)NC(=S)Nc2ccc(N(C)C)cc2)c1,32,1,28,19,57*,48,57*,78*,39,24
O=C(N/N=C/c1cccs1)c1n[nH]c2c1CCCC2,84*,0,92*,23,89*,7,89*,100*,96*,54*
CSc1ncccc1C(=O)OCc1ccc([N+](=O)[O-])cc1,-8,0,9,10,-1,.,.,.,.,.
O=C(Nc1cccc(OC(F)(F)F)c1)C1Cc2c(-c3ccc4c(c3)OCO4)ccnc2O1 (centres undefined),.,1,.,-87,.,.,.,.,.,.
Cc1ccc(C(=O)O/N=C(\N)c2ccccc2)c(Cl)c1,97*,3,99*,16,99*,5,4,10,4,5
Cc1nc(-c2noc(-c3ccccc3Cl)n2)c(C(F)(F)F)o1,70*,2,65*,20,78*,24,57*,78*,70*,40
Cc1ccc(S(=O)(=O)NC(CC(C)C)C(=O)NCCCn2nc(C)cc2C)cc1 (centres undefined),-18,1,-7,-2,6,.,.,.,.,.
COc1cc(C=O)ccc1OCc1ccccc1Br,70*,1,66*,15,75*,-8,68*,89*,69*,73*
Cc1c(C(=O)Nc2ccc3c(c2)OCO3)oc2ccccc12,58*,1,67*,2,70*,75*,75*,92*,59*,65*
O=C(COc1cc2oc(=O)c3c(c2cc1Cl)CCC3)NCc1ccncc1,-5,-4,3,-101,14,.,.,.,.,.
O=C(OCc1csc(-c2ccccc2)n1)c1ccccc1O,88*,2,91*,12,92*,86*,92*,99*,82*,40
Cc1nc(-c2ccccc2)sc1C(=O)O,40,0,36,9,43,.,.,.,.,.
COc1ccc(N2C(=S)N(C(=O)c3ccccc3)C(=Nc3ccccc3)C2=Nc2ccccc2)cc1,73*,2,92*,15,83*,67*,82*,96*,93*,60*
SMILES,SENP8 block-1,SENP1 inh,SENP7 block,SENP8 block-2,SENP6 block,SENP8 conf,SENP6 confirm,SENP7 confirm,Casp3 SENP sel,Luc interf
O=C(Nc1ccc(NC(=O)c2cccs2)c(Cl)c1)c1cccs1,50,1,53*,3,63*,48,51*,80*,48,46
CC1CCC(NC(=O)Cn2cnc3sccc3c2=O)CC1 (centres undefined),1,-24,1,-6,7,.,.,.,.,.
COc1ccc(/C=N/Nc2nonc2N)c(OC)c1,-3,-1,7,-14,4,.,.,.,.,.
Cc1c(C(=O)NCc2ccco2)sc(=O)n1Cc1ccc(S(C)(=O)=O)cc1,.,1,.,-2,.,.,.,.,.,.
Cc1cccc(Nc2cc(C)c3c(O)cccc3n2)c1C,-11,-29,-2,-321,4,.,.,.,.,.
Cc1nn2cc(-c3ccc(Cl)cc3)cnc2c1Cl,-9,1,76*,15,-27,10,8,19,36,7
COC(C[C@@H](O)[C@H](C)[C@@H](O)COCc1ccccc1)OC,-1,0,0,13,4,.,.,.,.,.
CC(C)c1ccc(NC(=O)C2(C)Cc3c(-c4ccccc4)ccnc3O2)cc1 (centres undefined),.,3,.,9,.,.,.,.,.,.
Oc1ccc(/C=N/Nc2cccc3cccnc23)c(O)c1,82*,-38,77*,-22,89*,73*,89*,99*,65*,20
COc1ccc2c(c1)oc(=O)c1ccccc12,2,-1,-9,-1,-5,.,.,.,.,.
ON=C1c2ccccc2-c2ccc(F)cc21,.,2,.,-2,.,.,.,.,.,.
O=C(/C=C/Nc1ccc([N+](=O)[O-])cc1)c1ccc(Br)cc1,-4,-29,8,-239,-7,.,.,.,.,.
FC(F)(F)c1ccc(-c2nc3ccccc3s2)cc1,.,1,.,-27,.,.,.,.,.,.

# Bioassay records (PubChem BioAssay)
